# Assay outcomes from PubChem.
# HTR5A inv ag: counter-screen for OPRM1-OPRD1 inverse agonists: human HTR5A inverse agonism; P47898; HTR5A cell line, luminescence; inhibition, % at 9.3 µM; 340,000 compounds, 0.083% hits; AID 504634; in the data active = inhibition mostly above about 23%, no sharp cut-off; inactive = mostly below about 18%;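 also: 0% = cells with DMSO and 100% = no-cell wells with DMSO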
# MC4R barr agon: human MC4R agonism via beta-arrestin; AID 540308; activation, % at 8.9 µM; U2OS MC4R beta-arrestin complementation, luminescence; percent of melanotan II response, DMSO zero; P32245; 360,000 compounds, 0.98% hits;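 active = activation above a per-plate cutoff, the mean activation of sample wells on that plate plus 3 SD, cut at about 8% in these data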
# MOR-DOR ag: agonists of human mu-delta opioid receptor heterodimerization; P35372+P41143; cells, OPRM1-OPRD1 heterodimerization, luminescence; activation, % at 9.3 µM; 340,000 compounds, 0.3% hits; in the data active = activation above about 18%;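 also: 0% = vehicle-treated cells and 100% = reference agonist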
# MOR-DOR inv ag: inverse agonists of human mu-delta opioid receptor heterodimerization | cell-based MOR-DOR heterodimer luminescence, inverse agonism | 340,000 compounds, 0.21% hits | AID 504357 | inhibition, % at 9.3 µM; in the data active = inhibition above about 22%, passing the limit was not always enough;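 also: 0% = cells with DMSO and 100% = wells without cells with DMSO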
# MC4R antag cAMP: blocks human MC4R cAMP signaling | 360,000 compounds, 0.48% hits | inhibition, % at 6.5 µM | P32245 | MC4R-expressing cells, MTII-stimulated cAMP, LANCE TR-FRET;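 active = inhibition above its plate's cutoff, the mean of tested wells on that plate plus 3 SD, cut at about 29% in these data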;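 also: 0% = Melanotan II alone and 100% = Melanotan II plus saturating MCL0020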
#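 Assay system: human MC4R-expressing U2OS cells; reagent: Melanotan II stimulation of cells; dosing: 6.5 µM single dose; timing: compound 30 min, challenge 1 h, detection 1 h; signal: TR-FRET cAMP assay; replicates: one well per compound, no replicates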
# HTR5A ag ctr: counter-screen for OPRM1-OPRD1 agonists: human HTR5A agonism; P47898; HTR5A agonist assay, luminescence, cell-based; activation, % at 9.3 µM; 340,000 compounds, 0.61% hits; in the data active = activation mostly above about 9.5%, no sharp cut-off; inactive = mostly below about 7.6%;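 also: 0% = cells with vehicle only and 100% = reference agonist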
# MC4R barr conf: human MC4R beta-arrestin agonism confirmation | shares compounds with MC4R barr agon | U2OS MC4R beta-arrestin recruitment, luminescence; scaled DMSO 0%, Melanotan II 100% | activation, % at 8.9 µM | 2,400 compounds, 31% hits | AID 602192;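 active = mean activation across replicates above the hit cutoff set in the earlier primary screen, cut at about 8% in these data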
# MOR DOR agonist: OPRM1-OPRD1 heterodimer agonism counter-screen. shares compounds with MC4R barr agon. U2OS PathHunter beta-arrestin, beta-gal luminescence; percent of deltorphin B response, DMSO zero. activation, % at 9.2 µM. 2,400 compounds, 5.8% hits. AID 602194;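 active = mean activation across replicates exceeds the hit threshold derived in the earlier primary screen, cut at about 18% in these data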;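 also: 100% = deltorphin B at 0.9 µM final and 0% = DMSO alone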
# An asterisk follows results filed as active; . = no result given. Compounds with a hit are over-represented: about 2.4% of the library has one in this group of screens.
SMILES,HTR5A inv ag,MC4R barr agon,MOR-DOR ag,MOR-DOR inv ag,MC4R antag cAMP,HTR5A ag ctr,MC4R barr conf,MOR DOR agonist
COc1cc(CN2CCN(c3cccc(C)c3C)CC2)cc(Br)c1O,-13,12*,15,-74,-17,5,0,7
O=CNc1cc(-c2ccsc2)cn2c(-c3ccccc3)cnc12,.,32*,.,.,-5,.,35*,6
Cc1ccc(CSc2nnc(Nc3ccc(C)cc3)s2)cc1,-16,19*,6,-26,14,6,4,4
O=C(OCc1cn([C@@H]2CN(Cc3cccs3)[C@@H](c3ccc(Cl)cc3)C[C@H]2O)nn1)c1ccccc1,.,2,.,.,6,.,.,.
CCOC(=O)CC(=O)CSc1nc(-c2ccc3c(c2)OCO3)cc(C(F)(F)F)c1C#N,-6,25*,-1,6,28,2,8.9*,5
CCN(C(=O)c1cc2c(=O)[nH]c3ccc(C)cc3c2s1)c1ccc(F)cc1,6,12*,10,-52,9,1,2,6
NC(=O)CC(NC(=O)c1ccc(Br)cc1)c1ccc(N2CCC(Br)CC2)c([N+](=O)[O-])c1 (stereo unspecified),-8,0,0,0,3,3,.,.
COC(=O)C1=C(C)N(CCc2ccc(OC)cc2)C(=O)C1,-9,1,-2,8,0,-4,.,.
O=c1c(Cl)c(N/N=C/c2ccc(Br)cc2)cnn1-c1ccccc1,-10,16*,5,-31,7,-1,12*,3
CCc1ccccc1S(=O)(=O)Cc1ccc(C(=O)NCc2ccc3c(c2)OCO3)o1,14,1,0,0,14,-5,.,.
O=C(COC(=O)c1ccc2ccccc2c1)Nc1ncc(C(F)(F)F)cc1Cl,15,10*,1,-7,3,-7,6,4
Cc1cc(OCCN2CC(C)OC(C)C2)ccc1[N+](=O)[O-] (stereo unspecified),6,4,0,-1,14,0,.,.
CCc1nc(NCC2CC2)c2nnn(Cc3ccccc3)c2n1,.,12*,.,.,-1,.,4,10
Cc1ccc(N2C(=O)/C(=C/c3ccco3)SC2=S)cc1,-28,23*,2,-11,-1,12,4,5
CC(NC(=O)Cc1ccsc1)c1ccc(Cl)cc1Cl (stereo unspecified),-14,0,-3,14,9,5,.,.
Nc1nc(CN2CCN(C(=O)c3ccco3)CC2)nc(Nc2cccc(Cl)c2)n1,2,0,-4,19,0,-1,.,.
O=c1c2cc(Cl)ccc2[nH]c(=S)n1Cc1cccs1,21,10*,2,-11,0,2,0,4
COc1ccc2cc3cc(C(=O)NCc4cccs4)oc3nc2c1,-7,11*,4,-24,-5,2,7,9
COc1cc(OC)c(NC(=O)c2c(-c3ccccc3)noc2C)cc1Cl,-20,25*,7,-41,8,7,6,6
O=C(COc1ccc(Br)cc1CO)Nc1ccc(S(=O)(=O)N2CCCCC2)cc1,-7,1,5,-26,12,2,.,.
Cc1ccc2nc(NC(=O)c3ccc(OCC4CCCO4)cc3)sc2c1 (stereo unspecified),-22,7,5,-32,27,9,.,.
Fc1ccc(Cn2c(-c3cscn3)nc3ccccc32)c(Cl)c1,3,9.7*,3,-20,4,-4,3,8
CCC(C)(C)c1ccc(OCCCC[n+]2ccccc2)c(C(C)(C)CC)c1,-27,12*,0,2,13,9,12*,6
COc1cc(/C=C/C(=O)OCC(=O)NCCN2C(=O)CSC2=O)ccc1OCC#N,8,-2,3,-10,6,-3,.,.
COc1cccc(-c2nc(-c3ccc(C(=O)O)cc3)no2)c1,-6,-1,-4,20,2,2,.,.
SMILES,HTR5A inv ag,MC4R barr agon,MOR-DOR ag,MOR-DOR inv ag,MC4R antag cAMP,HTR5A ag ctr,MC4R barr conf,MOR DOR agonist
O=C(C1CCN(C2CCN(Cc3ccsc3)CC2)CC1)N1CCOCC1,19,-1,-1,4,17,-1,.,.
O=c1c(Br)c(Br)cnn1-c1ccccc1,-7,3,9,-41,24,3,.,.
OCCN1CCN(c2nc(-c3ccccc3)nc3c2oc2ccccc23)CC1,-1,23*,8,-46,2,0,15*,11
COc1ccc(/C=N/NC(=O)c2ccc(Cn3cc([N+](=O)[O-])cn3)o2)c(OC)c1C,4,-1,-2,9,6,-2,.,.
CCCOc1ccc(N2C(=O)CC(NNC(=O)c3ccc(COc4ccccc4)o3)C2=O)cc1 (stereo unspecified),26,13*,5,-28,21,3,5,7
O=C(CSc1nc2ccccc2s1)CSc1nc2ccccc2s1,-19,15*,0,-1,0,3,8,2
COc1ccc(C(NC(=O)C2CCN(CCOc3ccc(Cl)cc3Cl)CC2)c2ccccc2C)cn1 (stereo unspecified),.,53*,.,.,3,.,35*,13
Cc1ccc(NC(=O)Cc2ccc(-n3cccc3)cc2)c(C)c1,-34,2,1,-3,1,10,.,.
CN(C)C(=O)c1cccc(-c2cnc3c(NC=O)cc(-c4ccccc4F)cn23)c1,.,9.8*,.,.,-21,.,11*,1
O=C(NC1CC1)c1cccc(NC(=O)C2CCCCC2)c1,-4,-1,-3,13,0,1,.,.
O=C(/C=C/c1ccc2c(c1)OCCCO2)c1ccccc1O,-19,3,5,-24,12,5,.,.
Cc1cc(C)nc(SCc2nnc(SCC(N)=O)o2)n1,4,-3,0,2,-5,0,.,.
Cc1ccsc1-c1nc(-c2ccccc2)c(-c2ccccc2)[nH]1,-47,10*,8,-44,0,7,11*,5
CC1CCC(C(C)C)C(OC(=O)Cn2c(-c3ccccc3)[n+](C)c3ccccc32)C1 (stereo unspecified),-9,2,-3,16,-13,9,.,.
